From PubChem
This is a sample that favours compounds with a hit; in the whole collection about 2.3% have one here.
TRPC6 inhibitor = mouse TRPC6 channel inhibition; Q61143; HEK293-TRPC6, membrane potential dye, ACh-evoked depolarization; stronger effect = lower value; B-score at 10 µM; actives 1.1% (n = 310,000);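 active means B-score under library mean minus 3 SD, initial fluorescence not abnormally high, positive integrated signal ratio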;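 further: B-score derived from integrated fluorescence ratio over the kinetic read; more negative B-score means stronger inhibition of depolarization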
Target sequence (Q61143 whole entry, looked up): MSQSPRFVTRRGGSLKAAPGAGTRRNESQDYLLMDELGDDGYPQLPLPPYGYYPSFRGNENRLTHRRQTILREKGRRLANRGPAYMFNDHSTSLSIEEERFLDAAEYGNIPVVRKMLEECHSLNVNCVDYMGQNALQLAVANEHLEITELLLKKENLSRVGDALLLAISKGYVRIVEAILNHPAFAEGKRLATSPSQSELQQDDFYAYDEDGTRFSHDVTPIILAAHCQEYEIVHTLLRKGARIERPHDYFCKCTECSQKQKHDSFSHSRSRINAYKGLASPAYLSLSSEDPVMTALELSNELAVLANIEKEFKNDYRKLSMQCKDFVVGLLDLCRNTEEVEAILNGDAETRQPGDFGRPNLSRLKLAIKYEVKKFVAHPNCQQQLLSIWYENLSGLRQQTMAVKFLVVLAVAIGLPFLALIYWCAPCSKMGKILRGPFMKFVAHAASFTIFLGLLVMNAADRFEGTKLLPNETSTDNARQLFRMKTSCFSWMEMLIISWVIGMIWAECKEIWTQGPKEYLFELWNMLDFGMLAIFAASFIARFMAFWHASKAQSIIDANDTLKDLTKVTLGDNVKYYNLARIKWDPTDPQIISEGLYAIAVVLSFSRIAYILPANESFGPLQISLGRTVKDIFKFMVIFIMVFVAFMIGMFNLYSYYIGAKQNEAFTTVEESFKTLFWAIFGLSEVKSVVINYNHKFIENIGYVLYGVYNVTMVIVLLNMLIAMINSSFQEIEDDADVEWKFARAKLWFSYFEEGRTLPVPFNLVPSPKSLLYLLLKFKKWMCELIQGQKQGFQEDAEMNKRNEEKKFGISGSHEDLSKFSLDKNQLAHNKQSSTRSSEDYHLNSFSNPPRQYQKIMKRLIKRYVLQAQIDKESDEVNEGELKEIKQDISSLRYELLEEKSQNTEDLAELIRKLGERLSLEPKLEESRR
TRPC4 PAM = allosterically enhances the mouse TRPC4 cation channel; actives 0.42% (n = 310,000); B-score at 10 µM; Q9QUQ5; AID 2227; HEK293 TRPC4beta/mu-opioid, DAMGO EC20, Fluo-4 Ca2+ flux; stronger effect = higher value;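 active means B-score of calcium response area above 5 SD of library B-scores, with initial fluorescence ratio within 5 SD of library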
TRPC4 act = TRPC4 (mouse) channel activation; Q9QUQ5; HEK293 TRPC4beta/mu-opioid, Fluo4 calcium fluorescence; stronger effect = higher value; B-score at 10 µM; actives 0.49% (n = 310,000);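 active means B-score above 5 SD of library B-scores, and initial fluorescence ratio not above library mean plus 5 SD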;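 further: positive B-score marks a calcium rise read as TRPC4 activation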
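Material: HEK293 stable line with TRPC4beta plus mu-opioid receptor; technique: Fluo4 calcium-sensitive dye fluorescence, kinetic, 1 Hz baseline; timing: Fluo4 dye loading 45 min at room temperature, 110 s recording; controls: assay buffer as low control, maximal DAMGO as high control; read-out: integrated baseline-normalised fluorescence ratio, converted to per-well B score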
TRPC6 act = mouse TRPC6 channel activation; Q61143; HEK293-TRPC6 membrane potential dye fluorescence; stronger effect = higher value; B-score at 10 µM; actives 0.13% (n = 310,000);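 active means B-score of the integrated fluorescence ratio above library mean plus 3 SD, and starting fluorescence ratio within library mean plus 5 SD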;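 further: higher score means more depolarization so channel activation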
TRPC4 inh = blocks the mouse TRPC4 cation channel; Q9QUQ5; HEK293 TRPC4beta/mu-opioid, DAMGO-evoked Fluo4 calcium flux; stronger effect = lower value; B-score at 10 µM; actives 0.39% (n = 300,000);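 active means B-score over 3 SD under the library average, no early fluorescence shift, positive overall ratio signal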
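material = TRPC4beta/mu-opioid receptor HEK293 cell line | probe or stimulus = sequential submaximal and maximal DAMGO stimulation | compound dosing = one concentration per compound | measured by = Fluo4 Ca2+ flux fluorescence | evaluation = integrated fluorescence ratio relative to baseline, converted to per-well B score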
TRPC4 spec 2 = second selectivity test of TRPC6 inhibitors: effect on mouse TRPC4. shares compounds with TRPC6 inhibitor. HEK293 TRPC4/MOR, membrane potential dye fluorescence; channel activated by saturating DAMGO dose. inhibition, % at 10 µM. actives 42% (n = 920). AID 2776;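 active means compounds whose fluorescence signal differed from control wells by over 3 SD, either direction, in both duplicate plates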
TRPC4 spec = tests whether TRPC6 inhibitors also affect mouse TRPC4. shares compounds with TRPC6 inhibitor. HEK293 TRPC4/mu-opioid, membrane potential fluorescence. activity change, negative = inhibition, % at 10 µM. actives 61% (n = 920). AID 2777;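 active means rise or fall in signal beyond 3 SD of buffer-only wells in both replicate plates, either sign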;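 further: integrated kinetic ratio of fluorescence range over baseline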
HEK293 MPD ctr 2-1 = second check of TRPC6 inhibitor effects in parental HEK293 cells. shares compounds with TRPC6 inhibitor. parental HEK293 membrane potential dye fluorescence; maximal acetylcholine challenge after compound addition. signal change vs control, % at 10 µM. actives 31% (n = 920);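 active means membrane potential signal moving either way by over 3 SD of the maximum-effect control, in both duplicate plates, meaning non-specific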
HEK293 MPD ctr-1 = parental HEK293 nonspecific activity of TRPC6 inhibitors; actives 60% (n = 920); shares compounds with TRPC6 inhibitor; membrane potential signal change, % at 10 µM; parental HEK293 membrane potential dye fluorescence;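 active means membrane potential signal shifting up or down by more than 3 SD of buffer-only wells, on both duplicate plates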
HEK293 MPD ctr-2 = counter-screen for TRPC6 modulators: effect in parental HEK293 cells. shares compounds with TRPC6 inhibitor. membrane potential dye fluorescence. membrane potential signal change, % at 10 µM. actives 51% (n = 2,400). AID 488924;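 active means membrane potential signal moves up or down beyond 5 SD from buffer-only wells, on both duplicate plates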
HEK293 MPD ctr 2-2 = parental HEK293 nonspecific activity of TRPC6 modulators, second screen | membrane potential dye fluorescence; after compound, maximal acetylcholine stimulation | actives 14% (n = 2,400) | inhibition, % at 10 µM | shares compounds with TRPC6 inhibitor | AID 488926;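 active means membrane potential signal drops by more than 5 SD from the mean control signal, in both duplicate plates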
TRPC4/MOR mod = mouse TRPC4 off-target activity of TRPC6 modulators; shares compounds with TRPC6 inhibitor; actives 69% (n = 2,400); AID 488927; HEK293 TRPC4/mu-opioid, membrane potential fluorescence; percent change from control (negative = decrease, positive = increase), % at 10 µM;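 active means membrane potential signal moved up or down beyond 5 SD of buffer control wells, in both duplicate plates, actives on both sides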
TRPC4/MOR inh 2 = second selectivity test of TRPC6 modulators against mouse TRPC4; shares compounds with TRPC6 inhibitor; HEK293 TRPC4/mu-opioid, membrane potential dye fluorescence; stimulated with maximal-effect DAMGO; actives 55% (n = 2,400); AID 488928; inhibition, % at 10 µM;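 active means drop in membrane potential signal beyond 5 SD of the control wells in both duplicate plates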;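 further: TRPC4 counter screen for TRPC6 hits run under conditions tuned for TRPC6 not TRPC4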
TRPC6 inh conf = mouse TRPC6 inhibitor confirmation; inhibition, % at 10 µM; actives 43% (n = 3,300); HEK293-TRPC6, membrane potential dye, ACh-evoked depolarization; shares compounds with TRPC6 inhibitor; AID 488960;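 active means fluorescence ratio falls more than 5 SD below the full-stimulation control mean, in both duplicate runs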;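 further: integrated fluorescence ratio of peak minus minimum over baseline after agonist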
TRPC6 act conf = mouse TRPC6 activator confirmation | shares compounds with TRPC6 inhibitor | HEK293-TRPC6 membrane potential dye fluorescence, FDSS | activation, % at 10 µM | actives 11% (n = 2,800);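 active means ratio signal rise beyond 5 SD above unstimulated control wells' mean, seen in both duplicate runs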
Hits are given with their value; i = inactive; nt = no result shown; + = active, no number; ! = not confirmed by another sample.

SMILES	TRPC6 inhibitor	TRPC4 PAM	TRPC4 act	TRPC6 act	TRPC4 inh	HEK293 MPD ctr-2	HEK293 MPD ctr 2-2	TRPC4/MOR mod	TRPC4/MOR inh 2	TRPC6 inh conf	TRPC6 act conf	others
Cc1occc1C(=O)/C(C#N)=C/c1ccc(O)c(Br)c1	i	i	46	73	i	+	107%	236%	i	nt	508%
CN(CC(=O)NC1CCCCC1)S(=O)(=O)c1ccc2c(c1)c(=O)n(C)c(=O)n2C	i	i	i	i	i	nt	nt	nt	nt	nt	nt
OC(CNCc1ccccc1)(c1ccc(F)cc1)c1ccc(F)cc1	-5.3	i	i	i	i	160%	i	36%	56%	i	nt
CCc1ccc(S(=O)(=O)/N=C2\C=C(Nc3ccc(O)cc3)C(=O)c3ccccc32)cc1	i	i	i	i	i	nt	nt	nt	nt	nt	nt
CCCCCn1c2c(c(=N)c3ccccc31)CCC2	-8.1	i	i	i	-8	nt	nt	nt	nt	70.6%	i	TRPC4 spec 2=56.0%;TRPC4 spec=-25.6%;HEK293 MPD ctr 2-1=19.5%;HEK293 MPD ctr-1=-388.5%
COc1ccc(CN2CC(C(=O)NCCCN3CCCC(C)C3)CC2=O)cc1 (stereo not given)	i	i	i	i	i	nt	nt	nt	nt	nt	nt
O=[N+]([O-])c1ccccc1S(=O)(=O)N1CCCC(C(F)(F)F)C1 (stereo not given)	-5.09	i	i	i	i	i	i	i	i	i	i
CC(N)C12CC3CC(CC(C3)C1)C2 (stereo not given)	-5.4!	i	i	i	i	i	i	i	30%	i	i
COc1cc(OC)cc(C(=O)N[C@H](C(=O)Nc2nc(-c3ccc(OC)c(OC)c3)cs2)C(C)C)c1	i	i	i	i	i	nt	nt	nt	nt	nt	nt
COc1ccc(N(C(=O)CNC(=O)c2ccco2)C(C(=O)NC2CCCC2)c2ccco2)cc1 (stereo not given)	i	i	i	i	i	nt	nt	nt	nt	nt	nt
Cc1cc(NCCNC2=CC(=O)CCC2)nc2ccccc12	-5.5	i	i	i	i	-168%	i	-27%	31%	i	i
CCOC(=O)Cn1c2c(c(=N)c3ccccc31)CCC2	i	i	i	i	i	nt	nt	nt	nt	nt	nt
COc1cc2c(cc1OC)C(c1ccc(N(C)C)cc1)NCC2 (stereo not given)	i	i	i	i	i	nt	nt	nt	nt	nt	nt
CN(CC1CCCN(CCc2ccccc2F)C1)C(=O)c1ccoc1 (stereo not given)	i	i	i	i	i	nt	nt	nt	nt	nt	nt
CCOc1cc(N2CCOCC2)c(OCC)cc1NC(=O)Cc1ccc(OC)c(OC)c1	i	i	i	i	i	nt	nt	nt	nt	nt	nt
Cc1ccc(NC(=O)CC(O)(C(F)(F)F)C(F)(F)F)c(Br)c1	-6.1	i	i	i	i	i	i	i	i	i	nt
Cc1ccc2c(c1)nnn2C1CCN(C(=O)c2ccccc2F)CC1	i	i	i	i	i	nt	nt	nt	nt	nt	nt
CCC(=O)N1CCN(c2ccc(NC(=O)COc3ccccc3Cl)cc2)CC1	i	i	i	i	i	nt	nt	nt	nt	nt	nt
CC1(C)NC(=O)N(CCCCOc2ccc3ccccc3c2Cl)C1=O	i	i	i	i	i	nt	nt	nt	nt	nt	nt
COc1ccc(/C=C/c2nc(S(=O)(=O)c3ccccc3)c(N(C)C)o2)cc1	i	i	i	i	i	nt	nt	nt	nt	nt	nt
CN1CCCC(OC(=O)c2ccc(C#N)cc2)C1 (stereo not given)	i	i	i	i	i	nt	nt	nt	nt	nt	nt
CCCC(=O)NC(c1ccc(C(C)C)cc1)c1ccc2cccnc2c1O (stereo not given)	-6.4	i	i	i	i	i	i	i	i	i	i
CC(C)CC(NC(=O)OC(C)(C)C)c1cn([C@@H](CCC(=O)OC(C)(C)C)C(=O)N2CCN(C(=O)OC(C)(C)C)CC2)nn1 (stereo not given in full)	i	i	i	i	i	nt	nt	nt	nt	nt	nt
C=CCn1c(NC(=O)c2ccc(C)cc2)nc2ccccc21	i	i	i	i	i	nt	nt	nt	nt	nt	nt
CCOc1ccccc1N1CCN(C/C=C/c2ccc(N(C)C)cc2)CC1	-6.5	i	i	i	i	i	i	i	66%	50%	i
SMILES	TRPC6 inhibitor	TRPC4 PAM	TRPC4 act	TRPC6 act	TRPC4 inh	HEK293 MPD ctr-2	HEK293 MPD ctr 2-2	TRPC4/MOR mod	TRPC4/MOR inh 2	TRPC6 inh conf	TRPC6 act conf	others
O=C1C(=O)N(CCCN2CCOCC2)C(c2ccc([N+](=O)[O-])cc2)/C1=C(/O)c1ccc2c(c1)OCO2 (stereo not given)	i	i	i	i	i	nt	nt	nt	nt	nt	nt
COc1cccc(OC)c1OCCCc1c(C)n[nH]c1C	i	i	i	i	i	nt	nt	nt	nt	nt	nt
O=[N+]([O-])c1ccc(NC2CCN(Cc3ccccc3)CC2)c([N+](=O)[O-])c1	-6.7	i	i	i	i	-90%	i	-17%	52%	i	i
CCCCC(=O)NC(c1ccc(Cl)cc1Cl)c1ccc2cccnc2c1O (stereo not given)	-5.2	i	i	i	i	-154%	i	-30%	i	i	i
COc1cc2[nH]c(C(=O)N3CC(C)OC(C)C3)cc2c(OC)c1OC (stereo not given)	i	i	i	i	i	nt	nt	nt	nt	nt	nt
CCOC(=O)C1(CC2CCCCO2)CCN(Cc2nc(C(C)C)cs2)CC1 (stereo not given)	i	i	i	i	i	nt	nt	nt	nt	nt	nt
NCC(c1ccccc1)(c1ccccc1)c1ccccc1	-6.56	i	117	i	-8	i	i	17.5%	74.0%	41.5%	i
Cc1ccc(C)c(S(=O)(=O)N/N=C/c2ccc(N3CCOCC3)cc2)c1	i	i	i	i	i	nt	nt	nt	nt	nt	nt
C=C(C)CC1(NC(C)c2ccccc2)CCCCC1 (stereo not given)	-5.1	i	i	i	i	i	i	24%	i	i	i
